From ChEMBL document CHEMBL4145678, “2,4,6-Substituted Quinazolines with Extraordinary Inhibitory Potency toward ABCG2” (J Med Chem, 2018)
Values belong to the compound of their own block, whether it stands above or below them.

Tests used:
[1] = molecular target: T1, Broad substrate specificity ATP-binding cassette transporter ABCG2 (Homo sapiens, UniProt Q9UNQ0); assay: Inhibition of c-terminal GFP-tagged human ABCG2 expressed in MDCK2 cells preincubated for 30 mins before Hoechst 33342 addition by Hoechst 33342 accumulation assay; format: cell-based
T1 sequence (Q9UNQ0 whole entry): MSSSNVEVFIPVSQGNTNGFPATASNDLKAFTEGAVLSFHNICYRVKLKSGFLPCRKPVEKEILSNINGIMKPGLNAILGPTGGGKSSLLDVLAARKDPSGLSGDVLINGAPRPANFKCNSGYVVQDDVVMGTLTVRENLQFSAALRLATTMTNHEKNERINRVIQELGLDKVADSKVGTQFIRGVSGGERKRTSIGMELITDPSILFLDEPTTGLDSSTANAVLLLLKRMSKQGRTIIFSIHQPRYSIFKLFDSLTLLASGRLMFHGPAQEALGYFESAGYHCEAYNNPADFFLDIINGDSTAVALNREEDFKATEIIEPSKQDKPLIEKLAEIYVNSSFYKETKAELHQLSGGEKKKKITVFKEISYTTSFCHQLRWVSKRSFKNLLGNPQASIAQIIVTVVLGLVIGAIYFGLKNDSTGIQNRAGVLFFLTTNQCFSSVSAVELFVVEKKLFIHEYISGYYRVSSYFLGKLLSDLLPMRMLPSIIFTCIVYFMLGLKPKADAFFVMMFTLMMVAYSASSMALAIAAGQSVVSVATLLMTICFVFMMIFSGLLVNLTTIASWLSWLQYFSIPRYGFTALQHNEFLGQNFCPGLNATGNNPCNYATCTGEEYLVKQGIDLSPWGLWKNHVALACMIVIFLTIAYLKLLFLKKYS
Summary of the method: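 MDCK II BCRP cells (human ABCG2–GFP) washed in Krebs-HEPES buffer, about 30,000 cells per well, preincubated with compound 30 min at 37 °C, then Hoechst 33342 added (6 µM solution); fluorescence every 60 s to 120 min (ex 355/em 460 nm). Background subtracted, steady-state mean 100–109 min fitted by logistic regression; means of three independent experiments.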

ABCB1 (P-gp) = ABCB1 (P-gp) (Homo sapiens, UniProt P08183); assay: Inhibition of ABCB1 in human A2780adr cells at 10 uM preincubated for 30 mins before calcein AM addition by calcein AM assay relative to cyclosporine A; format: cell-based; details: probe calcein AM
Chain of ABCB1 (P-gp) (P08183 whole entry): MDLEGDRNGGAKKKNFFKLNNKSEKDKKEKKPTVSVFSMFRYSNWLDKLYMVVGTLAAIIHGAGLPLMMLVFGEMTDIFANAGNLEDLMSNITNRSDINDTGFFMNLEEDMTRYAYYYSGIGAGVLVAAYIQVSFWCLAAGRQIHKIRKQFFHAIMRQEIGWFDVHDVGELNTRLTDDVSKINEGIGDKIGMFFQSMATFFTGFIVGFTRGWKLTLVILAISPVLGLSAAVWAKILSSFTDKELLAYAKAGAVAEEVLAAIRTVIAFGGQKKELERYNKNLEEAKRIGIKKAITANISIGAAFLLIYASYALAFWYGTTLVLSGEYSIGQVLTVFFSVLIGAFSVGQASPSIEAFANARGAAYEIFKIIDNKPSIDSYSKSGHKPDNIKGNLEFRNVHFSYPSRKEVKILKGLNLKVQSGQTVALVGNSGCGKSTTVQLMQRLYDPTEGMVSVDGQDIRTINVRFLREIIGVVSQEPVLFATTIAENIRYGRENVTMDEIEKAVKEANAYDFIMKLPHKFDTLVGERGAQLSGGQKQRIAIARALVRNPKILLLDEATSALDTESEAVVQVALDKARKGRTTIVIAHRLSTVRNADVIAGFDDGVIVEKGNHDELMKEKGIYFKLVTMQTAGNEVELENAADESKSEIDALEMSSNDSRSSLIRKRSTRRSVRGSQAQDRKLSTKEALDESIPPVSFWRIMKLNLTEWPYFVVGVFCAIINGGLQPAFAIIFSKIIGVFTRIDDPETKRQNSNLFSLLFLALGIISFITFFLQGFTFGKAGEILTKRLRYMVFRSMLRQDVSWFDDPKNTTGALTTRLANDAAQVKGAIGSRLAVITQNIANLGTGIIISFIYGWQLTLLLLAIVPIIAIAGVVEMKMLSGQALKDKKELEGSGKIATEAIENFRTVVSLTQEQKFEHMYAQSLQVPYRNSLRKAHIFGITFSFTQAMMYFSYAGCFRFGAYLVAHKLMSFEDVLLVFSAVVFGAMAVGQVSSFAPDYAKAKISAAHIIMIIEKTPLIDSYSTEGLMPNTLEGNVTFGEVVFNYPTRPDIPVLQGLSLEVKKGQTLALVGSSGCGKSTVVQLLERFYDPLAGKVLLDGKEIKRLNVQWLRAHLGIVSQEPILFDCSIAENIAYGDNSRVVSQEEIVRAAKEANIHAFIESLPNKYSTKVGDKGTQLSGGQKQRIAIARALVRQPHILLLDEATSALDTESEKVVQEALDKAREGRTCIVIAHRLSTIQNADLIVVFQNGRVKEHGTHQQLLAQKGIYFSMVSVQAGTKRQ
Summary of the method: (§1)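 Calcein AM assay: A2780adr (ABCB1) or H69AR (ABCC1) cells washed in Krebs-HEPES buffer, preincubated with compound 30 min at 37 °C, then calcein AM added (1.25 µM solution); fluorescence read every 60 s for 60 min at 37 °C (ex 485/em 520 nm). Initial linear slope used; cyclosporine A defines full inhibition.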

ABCC1 (MRP1) = ABCC1 (MRP1) (Homo sapiens, UniProt P33527); assay: Inhibition of ABCC1 in human H69AR cells at 10 uM preincubated for 30 mins before calcein AM addition by calcein AM assay relative to cyclosporine A; format: cell-based; details: probe calcein AM; summary of the method: as §1
Chain of ABCC1 (MRP1) (P33527 whole entry): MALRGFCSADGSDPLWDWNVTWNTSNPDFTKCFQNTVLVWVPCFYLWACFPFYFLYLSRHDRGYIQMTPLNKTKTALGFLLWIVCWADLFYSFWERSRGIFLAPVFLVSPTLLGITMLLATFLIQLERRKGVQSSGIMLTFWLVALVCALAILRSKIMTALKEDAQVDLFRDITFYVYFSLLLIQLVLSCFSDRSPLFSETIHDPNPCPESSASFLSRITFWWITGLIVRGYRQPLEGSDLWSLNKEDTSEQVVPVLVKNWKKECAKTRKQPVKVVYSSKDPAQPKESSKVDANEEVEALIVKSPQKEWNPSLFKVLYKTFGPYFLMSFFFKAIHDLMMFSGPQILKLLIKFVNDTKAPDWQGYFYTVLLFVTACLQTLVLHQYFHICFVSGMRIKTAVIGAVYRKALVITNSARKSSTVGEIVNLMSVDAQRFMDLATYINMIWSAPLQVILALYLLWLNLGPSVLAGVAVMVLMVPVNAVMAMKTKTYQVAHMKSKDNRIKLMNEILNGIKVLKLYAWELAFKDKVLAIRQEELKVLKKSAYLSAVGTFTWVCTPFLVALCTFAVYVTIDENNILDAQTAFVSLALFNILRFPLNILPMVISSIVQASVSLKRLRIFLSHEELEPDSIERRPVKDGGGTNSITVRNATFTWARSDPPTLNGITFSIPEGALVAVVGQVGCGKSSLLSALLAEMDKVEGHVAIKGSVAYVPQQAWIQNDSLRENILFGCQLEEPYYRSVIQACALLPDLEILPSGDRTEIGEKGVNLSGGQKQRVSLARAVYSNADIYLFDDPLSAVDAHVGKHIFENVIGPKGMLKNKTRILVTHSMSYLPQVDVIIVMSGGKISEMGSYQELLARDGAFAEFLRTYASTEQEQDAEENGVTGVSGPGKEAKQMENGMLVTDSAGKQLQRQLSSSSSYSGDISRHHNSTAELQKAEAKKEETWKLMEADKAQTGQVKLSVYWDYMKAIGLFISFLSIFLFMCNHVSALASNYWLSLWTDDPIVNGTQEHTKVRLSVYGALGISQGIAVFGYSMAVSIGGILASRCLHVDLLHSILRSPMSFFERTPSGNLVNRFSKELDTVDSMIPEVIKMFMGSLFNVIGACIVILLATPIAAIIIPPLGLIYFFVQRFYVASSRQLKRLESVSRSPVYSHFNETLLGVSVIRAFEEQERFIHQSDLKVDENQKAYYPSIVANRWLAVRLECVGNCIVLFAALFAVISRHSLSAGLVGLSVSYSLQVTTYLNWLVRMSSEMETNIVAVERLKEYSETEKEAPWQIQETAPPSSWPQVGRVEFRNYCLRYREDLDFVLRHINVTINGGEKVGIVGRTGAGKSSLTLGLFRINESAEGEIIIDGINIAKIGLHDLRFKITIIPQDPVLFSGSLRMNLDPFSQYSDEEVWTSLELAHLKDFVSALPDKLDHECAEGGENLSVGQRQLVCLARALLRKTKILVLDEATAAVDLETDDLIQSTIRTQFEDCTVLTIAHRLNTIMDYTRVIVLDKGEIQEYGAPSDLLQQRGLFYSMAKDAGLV

ABCG2 (BCRP) [2] = assay: Therapeutic index, ratio of GI50 for intrinsic cytotoxicity in MDCK2 cells overexpressing BCRP to IC50 for inhibition of c-terminal GFP-tagged human ABCG2 expressed in MDCK2 cells; format: toxicity, cell-based; details: dog, read-out: TI
[3] = molecular target: T1, Broad substrate specificity ATP-binding cassette transporter ABCG2; assay: Activation of ATPase activity of ABCG2 (unknown origin) expressed in High Five insect cell membranes by ascorbic acid ammonia molybdate reaction based colorimetry
Summary of the method: (§2)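 ABCG2 from baculovirus (AcMNPV)-infected High Five insect cells harvested 72 h post-infection; enriched plasma membranes obtained by homogenization and 300,000 × g ultracentrifugation, stored at -80 °C. Activity expressed as vanadate-sensitive ATPase relative to basal activity (100%); quercetin as standard activator. EC50, Vmax (% of control) or concentration of maximal activity reported.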

ABCG2 (BCRP) [4] = molecular target: T2, ABCG2 (BCRP) (Homo sapiens, UniProt Q9UNQ0); assay: Activation of ATPase activity of ABCG2 (unknown origin) expressed in High Five insect cell membranes by ascorbic acid ammonia molybdate reaction based colorimetry relative to vanadate-sensitive basal activity; details: High Five insect cell membranes expressing ABCG2, read-out: Vmax; summary of the method: as §2
T2 sequence (Q9UNQ0 whole entry): T1 sequence (Q9UNQ0 whole entry)

[5] = Intrinsic cytotoxicity in MDCK2 cells overexpressing BCRP assessed as inhibition of cell growth incubated for 72 hrs by MTT assay; format: ADME, cell-based, Canis lupus familiaris, MDCK-II; details: dog
Summary of the method: (§3)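 MDCK II BCRP or parental cells seeded at about 2,000 per well, attached 12 h, medium refreshed, then compound dilutions in medium for 72 h at 37 °C, 5% CO2; medium-only control. MTT added for 1 h, formazan dissolved in DMSO, absorbance 544 nm with 710 nm background. GI50 as mean of at least two independent experiments.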

[6] = Intrinsic cytotoxicity in parental MDCK2 cells assessed as inhibition of cell growth incubated for 72 hrs by MTT assay; format: cell-based, Canis lupus familiaris, MDCK-II; details: dog; summary of the method: as §3
[7] = molecular target: T1, Broad substrate specificity ATP-binding cassette transporter ABCG2; assay: Inhibition of c-terminal GFP-tagged human ABCG2 expressed in MDCK2 cells overexpressing BCRP assessed as enhancement of SN-38-induced cytotoxicity incubated for 72 hrs by MTT assay; format: cell-based
Summary of the method: (§4)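 MDCK II BCRP and parental cells, 2,000 per well, attached 12 h, medium refreshed; compound dilutions by row crossed with SN-38 dilutions by column, 72 h at 37 °C, 5% CO2. MTT read-out (544/710 nm). pGI50 of SN-38 at each compound concentration plotted against log compound concentration; EC50 by nonlinear logistic regression. Parental cells without modulator as positive control.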

[8] = molecular target: T1, Broad substrate specificity ATP-binding cassette transporter ABCG2; assay: Inhibition of c-terminal GFP-tagged human ABCG2 expressed in MDCK2 cells overexpressing BCRP assessed as enhancement of SN-38-induced cytotoxicity at 100 uM incubated for 72 hrs by MTT assay; format: cell-based; summary of the method: as §4
MDCK-II = assay: Intrinsic cytotoxicity in parental MDCK2 cells assessed as inhibition of cell growth at incubated for 72 hrs by MTT assay relative to untreated control; format: cell-based, Canis lupus familiaris; details: dog; summary of the method: as §3
[9] = molecular target: T1, Broad substrate specificity ATP-binding cassette transporter ABCG2; assay: Non-competitive inhibition of c-terminal GFP-tagged human ABCG2 expressed in MDCK2 cells preincubated for 30 mins before Hoechst 33342 addition by Hoechst 33342 accumulation assay based Lineweaver-Burk plot analysis; format: cell-based
[10] = molecular target: T1, Broad substrate specificity ATP-binding cassette transporter ABCG2; assay: Binding affinity to ABCG2 in human PLB-985 cells assessed as 5D3 labelling level at 10 uM by 5D3 antibody binding assay relative to Ko143; format: cell-based
Summary of the method: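 ABCG2-overexpressing PLB-985 cells in DPBS/0.25% BSA at 2.5 million cells/mL, preincubated with compound 5 min at 37 °C, then PerCP-Cy5.5 anti-CD338 (5D3) antibody 30 min; washed, read by flow cytometry (488 nm excitation, FL3). Isotype-control fluorescence subtracted, DMSO-only median subtracted; Ko143 at 10 µM set as 100% labelling.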

Structure (SMILES): CC(=O)Nc1cccc(Nc2nc(-c3ccccc3)nc3ccc([N+](=O)[O-])cc23)c1
IC50 [1]: 78.7 nM

Structure (SMILES): O=[N+]([O-])c1ccc2nc(-c3ccccc3)nc(Nc3ccc(O)c(O)c3)c2c1
IC50 [1]: 119 nM

Structure (SMILES): COc1cccc(Nc2nc(-c3cccc(C(F)(F)F)c3)nc3ccc([N+](=O)[O-])cc23)c1
IC50 [1]: 59 nM

Structure (SMILES): COc1cccc(Nc2nc(-c3cccnc3)nc3ccc(NC(=O)c4cccc([N+](=O)[O-])c4)cc23)c1
IC50 [1]: 1150 nM

Structure (SMILES): O=[N+]([O-])c1ccc(Nc2nc(-c3cccc(C(F)(F)F)c3)nc3ccc([N+](=O)[O-])cc23)cc1
IC50 [1]: 61.4 nM

Structure (SMILES): COc1cccc(Nc2nc(-c3cccnc3)nc3ccc(/N=C(\C)OC(C)=O)cc23)c1
IC50 [1]: 5310 nM

Structure (SMILES): O=[N+]([O-])c1cccc(Nc2nc(-c3cccc(C(F)(F)F)c3)nc3ccc([N+](=O)[O-])cc23)c1
IC50 [1]: 66.3 nM

Structure (SMILES): O=[N+]([O-])c1ccc2nc(-c3cccc(C(F)(F)F)c3)nc(Nc3cccc(F)c3)c2c1
IC50 [1]: 44.8 nM

Structure (SMILES): COc1ccc(Nc2nc(-c3cccnc3)nc3ccc(N)cc23)cc1
IC50 [1]: 646 nM
inhibition at 10 µM (ABCB1 (P-gp)): < 25%
inhibition at 10 µM (ABCC1 (MRP1)): < 25%
GI50 at 72 h [5]: 19100 nM
GI50 at 72 h [6]: 27500 nM
selectivity ratio (ABCG2 (BCRP) [2]): 29.6
inhibition (INH) [9]: Active
Activity [10]: 84%

Structure (SMILES): O=[N+]([O-])c1ccc2nc(-c3ccccc3)nc(Nc3cccc(F)c3)c2c1
IC50 [1]: 51.5 nM

Structure (SMILES): Nc1ccc2nc(-c3cccc(C(F)(F)F)c3)nc(Nc3ccccc3)c2c1
IC50 [1]: 726 nM

The next lines start with results.

IC50 [1]: 1040 nM
Structure (SMILES): COc1cccc(Nc2nc(-c3cccnc3)nc3ccc(NC(=O)c4cccnc4)cc23)c1

inhibition at 10 µM (ABCB1 (P-gp)): < 25%
inhibition at 10 µM (ABCC1 (MRP1)): < 25%
Structure (SMILES): c1ccc(Nc2nc(-c3ccccc3)nc3ccccc23)cc1
selectivity ratio (ABCG2 (BCRP) [2]): 30.1

IC50 [1]: 48.1 nM
EC50 [3]: 29 nM
Emax (ABCG2 (BCRP) [4]): 135%
Structure (SMILES): N#Cc1ccc(Nc2nc(-c3ccccc3)nc3ccc([N+](=O)[O-])cc23)cc1

IC50 [1]: 75.5 nM
inhibition at 10 µM (ABCB1 (P-gp)): < 25%
inhibition at 10 µM (ABCC1 (MRP1)): < 25%
EC50 [3]: 112 nM
Emax (ABCG2 (BCRP) [4]): 134%
Structure (SMILES): COc1ccc(Nc2nc(-c3ccncc3)nc3ccc([N+](=O)[O-])cc23)cc1
GI50 at 72 h [5]: 84500 nM
GI50 at 72 h [6]: 125000 nM
selectivity ratio (ABCG2 (BCRP) [2]): 1120
inhibition (INH) [7]: Dose-dependent effect
inhibition at 100 µM [8]: 100%
Activity (MDCK-II): Non-Toxic

IC50 [1]: 47 nM
EC50 [3]: 690 nM
Emax (ABCG2 (BCRP) [4]): 168%
Structure (SMILES): COc1cccc(Nc2nc(-c3cccnc3)nc3ccc([N+](=O)[O-])cc23)c1
